Sampled rows, rich in hits. Any-hit rate of the full collection: about 1.4%.
MsrA act = activators of bovine methionine sulfoxide reductase A; purified bovine MsrA, absorbance read-out; 360,000 tested, 0.3% active; activation, % at 10.6 µM; in the data active means activation above about 7.5%
ARFGAP1 inhibitor = inhibits rat ARF GTPase activating protein 1. 360,000 tested, 0.26% active. Arfgap1-stimulated ARF1 GTP hydrolysis, GDP FP detection. inhibition, % at 16.5 µM. Q62848. AID 651572;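 active means inhibition above a per-plate limit, mean inhibition of low control wells plus 3 SD, cut at about 25% in these data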
Target sequence (Q62848 1-136 limits assumed): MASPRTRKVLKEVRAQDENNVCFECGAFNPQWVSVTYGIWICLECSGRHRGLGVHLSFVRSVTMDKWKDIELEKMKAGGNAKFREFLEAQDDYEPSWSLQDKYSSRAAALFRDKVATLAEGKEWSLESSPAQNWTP
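Material: truncated rat Arfgap1 GAP domain; Incubation: compound-enzyme preincubation 20 min, reaction 120 min, detection 60 min, 25 °C; Read-out: percent inhibition of Arfgap1-stimulated GTP hydrolysis; Technique: FP, GDP Alexa 633 tracer displaced from anti-GDP antibody, 620/688 nm; Controls: No-Arfgap1 wells (100%) versus DMSO full-reaction wells (0%); Replication: single well per compound.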
MsrA inhibitor = inhibits bovine methionine sulfoxide reductase A | purified bovine MsrA, absorbance read-out | inhibition, % at 15.5 µM | 360,000 tested, 0.75% active | AID 651718
ASAP1 inh = inhibitors of human ASAP1 ArfGAP activity; ASAP1-stimulated ARF1 GTP hydrolysis, GDP FP detection; 360,000 tested, 0.19% active; inhibition, % at 16.5 µM; in the data active means inhibition above about 25%
Target sequence (Q9ULH1 325-724 limits assumed): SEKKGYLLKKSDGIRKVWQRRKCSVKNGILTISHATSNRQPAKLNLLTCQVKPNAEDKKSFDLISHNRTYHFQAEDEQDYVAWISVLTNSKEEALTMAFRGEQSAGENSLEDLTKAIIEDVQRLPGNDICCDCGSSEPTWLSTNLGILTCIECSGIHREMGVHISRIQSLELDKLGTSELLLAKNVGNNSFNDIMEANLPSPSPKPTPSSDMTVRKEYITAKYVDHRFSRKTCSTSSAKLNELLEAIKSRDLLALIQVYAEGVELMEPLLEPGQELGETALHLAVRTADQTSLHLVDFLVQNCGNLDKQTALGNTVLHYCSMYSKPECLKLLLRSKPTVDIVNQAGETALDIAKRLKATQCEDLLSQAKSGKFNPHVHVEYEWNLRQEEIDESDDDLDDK
MsrA inh confirm = bovine MsrA inhibition, confirmed. purified bovine MsrA, absorbance read-out. shares compounds with MsrA inhibitor. 2,300 tested, 41% active. inhibition, % at 15.5 µM;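 further: coupled to thioredoxin reductase with NADPH and selenocystamine and DMSO as substrate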
Hits are given with their value; – = inactive; · = no result shown. Unless noted, no stated cut-off is given here; in the data, active means inhibition above about 4.5%; inactive means the rest.

SMILES	MsrA act	ARFGAP1 inhibitor	MsrA inhibitor	ASAP1 inh	MsrA inh confirm
CN1c2ccccc2C(O)=C(C(=S)Nc2ccc(F)c(Cl)c2)S1(=O)=O	–	–	4.9	–	–
O=[N+]([O-])c1ccc(O)c(C=NNc2ccc(S(=O)(=O)O)cc2)c1	–	–	5.3	–	6.2
O=C(O)CC1S/C(=N/N=C/C=C/c2ccccc2)NC1=O (configuration not stated)	–	–	9.2	–	7.8
O=C(O)c1cc2c(ccc3ccccc32)oc1=O	–	–	–	–	·
CC(C)c1[nH]nc2c1C(c1ccc(F)cc1)N(Cc1ccccc1)C2=O (configuration not stated)	·	–	–	–	·
O=C(N/N=C/c1cccn1-c1ccc(O)cc1)c1cccc2ccccc12	–	–	5.2	–	–
CN(C)c1ccc(C=NCC2(O)CCOC(C)(C)C2)cc1 (configuration not stated)	–	–	5.2	–	4.8
O=C(N/N=C/c1ccc(N2CCOCC2)cc1)c1ccc(NS(=O)(=O)c2cccs2)cc1	–	–	6.8	–	6.4
O=C1C(Cl)=C(NCCCN2CCOCC2)C(=O)N1CCc1ccccc1	–	–	27	–	25
CCOC(=O)C1(NC(=O)C2(N3C(=O)c4ccccc4C3=O)CCCC2)CCCC1	–	–	–	–	·
Cc1ccc(C(=O)Nc2nc3ccc(S(C)(=O)=O)cc3s2)o1	–	–	–	–	·
N#C/C(=C\C=C\c1ccccc1)c1nc(-c2ccc3c(c2)OCO3)cs1	–	–	–	–	·
CCN(Cc1ccncc1)C(=O)c1cc(COc2c(F)cccc2F)on1	–	–	–	–	·
Cc1cccc(NC(=S)NC(=O)/C=C/c2ccco2)c1	–	–	25	–	–
Cc1ccc2sc(-c3ccc(NC(=O)/C=C\C(=O)O)cc3)nc2c1	–	–	–	–	·
CC(=O)Nc1ccc(NC(=O)CCSCCc2ccccn2)cc1	–	–	–	–	·
Cc1ccc(C(=O)C2=C(O)C(=O)N(CCCN(C)C)C23C(=O)N(C)c2ccccc23)o1 (configuration not stated)	–	–	5.6	–	6.4
O=C(CNC(=O)c1ccccc1)NCC(=O)OCC(=O)c1ccc(F)cc1	–	–	–	–	·
C/C(=N\N=C1\NC(=O)CC(C(=O)O)S1)c1ccc(F)cc1 (configuration not stated)	–	–	–	–	·
Cc1ccc(C(=O)N=c2sccn2C)cc1S(=O)(=O)N1CCOCC1	–	–	6.0	–	–
COc1ccc(N/C=C2\CCOC2=O)cc1	–	–	5.4	–	–
CCOc1cc(S(=O)(=O)N(CC)CC)c(OCC)cc1-n1cnnn1	–	–	25	–	23
Cc1ccc(/C=N/N=C2/NC(=O)CS2)o1	–	–	5.5	–	–
C[C@H](O)[C@@H]1C(=O)N2CCc3c([nH]c4cccc(-c5ccccc5)c34)[C@@H]2C[C@@H]1N(C)C(=O)OCc1ccccc1	·	–	–	–	·
Cc1onc(-c2ccccc2)c1C(=O)Nc1nnc(-c2ccncc2)s1	–	–	5.0	–	4.9
SMILES	MsrA act	ARFGAP1 inhibitor	MsrA inhibitor	ASAP1 inh	MsrA inh confirm
Cc1ccc(/C=N\NC(=O)c2ccc3c(c2)OCO3)o1	–	–	4.9	–	5.4
Cc1cccn2c(=O)c3cc(C(=O)NCc4ccccc4)c(=N)n(CCCN4CCOCC4)c3nc12	–	–	–	–	·
Cc1ccc2[nH]c(=O)c(CN(Cc3cccnc3)Cc3nnnn3CCN3CCOCC3)cc2c1	–	–	5.1	–	–
S=c1[nH]nc(C2CCCCC2)n1/N=C/c1ccccc1Br	–	–	13	–	12
COc1ccc(C2C(C#N)=C(N)Oc3c2sc2nc(C)cc(C)c32)cc1 (configuration not stated)	–	–	9.2	–	–
CCOC(=O)c1sc(NC(=O)C2=COCCO2)c(C#N)c1C	–	–	5.8	–	–
CN(C)c1ccc(C=NCCC2(c3ccccc3)CCOC(C)(C)C2)cc1 (configuration not stated)	–	–	–	–	·
O=C(N/N=C/C(Cl)=C/c1ccc([N+](=O)[O-])cc1)C(=O)Nc1ccccc1C(=O)O	–	–	7.5	–	–
Cn1c(=O)n(C)c2cc(/C=C3/SC(=O)N(CC(=O)N4CCOCC4)C3=O)ccc21	–	–	4.8	–	–
O=S(=O)(c1ccccc1)C1CC1(c1ccccc1)c1ccccc1 (configuration not stated)	–	–	–	–	·
Cc1ccc(-c2nc(NCCN(C)C)c3ccccc3n2)cc1	–	–	–	–	·
CCN(CC)S(=O)(=O)c1nnc(NC(=O)c2ccco2)s1	–	–	6.6	–	–
c1ccc(-c2nnsc2Sc2ccccn2)cc1	–	–	5.8	–	–
O=C(NCc1cccnc1)c1cc(C2CCCN(C(=O)c3ccccn3)C2)on1 (configuration not stated)	–	–	48	–	–
CN=Cc1c(NC)nc2c(C)cccn2c1=O	–	–	–	–	·
COCC(C)NC(=O)CCSc1nc(-c2ccc(OC)cc2)cc(C(F)(F)F)n1 (configuration not stated)	–	–	5.0	–	–
CC1(C)Cc2c(cnn2-c2ccccc2)C(NC(=O)CCCn2cncn2)C1 (configuration not stated)	–	–	–	–	·
NC(=O)CN1C(=O)C(O)(CC(=O)/C=C\c2ccc3c(c2)OCO3)c2ccccc21 (configuration not stated)	–	–	4.8	–	–
Cn1c(N)c(C(=O)COC(=O)CNC(=O)c2ccccc2F)c(=O)n(C)c1=O	–	–	–	–	·
COc1ccc(-n2c(O)c(/C=N/Nc3nc(C)cc(C)n3)c3ccccc3c2=O)cc1OC	–	–	–	–	·
COc1cc(/C=C/C2=NNC(=O)CC2)cc(OC)c1OC	–	–	8.2	–	–
Cc1cc(C)n(C(=O)c2ccc(C)o2)n1	–	–	–	–	·
NS(=O)(=O)c1ccc(N2N=C(c3ccccc3)CC2c2ccccc2)cc1 (configuration not stated)	–	–	–	–	·
COCCn1c(-c2ccccc2)nc(=S)c2c1CC(C)(C)OC2	–	–	–	–	·
COc1cc(C(=O)NCC(=O)N/N=C/c2ccc(-c3cccc([N+](=O)[O-])c3)o2)cc(OC)c1OC	–	–	5.3	–	–
COC(=O)c1sccc1N(C)S(C)(=O)=O	–	–	–	–	·
O=C(NCCCN1CCCC1)C1CCC(=O)N1C1CCCCC1 (configuration not stated)	–	–	–	–	·
O=C(N/C(=C/c1ccc(Br)cc1)c1nc2ccccc2[nH]1)c1ccco1	–	–	5.9	–	–
CCOC(=O)C1CCN(C(=O)c2c(C)oc3c2C(=O)c2ccccc2C3=O)CC1	–	–	9.3	–	14
CCN(CC(=O)Nc1ccccc1OC)Cc1csc(CC(=O)Nc2ccc(C)cc2)n1	–	–	–	–	·

Bioassay records: PubChem BioAssay, The Scripps Research Institute Molecular Screening Center
